Values after ≈ are worked out from the molar mass of the structure shown.
Legend:
[1] = target: T1, Quinolone resistance protein NorA (Staphylococcus aureus) (UniProt P0A0J7); experiment: Inhibition of NorA in fluoroquinolone-resistant Staphylococcus aureus 1199B assessed as minimum modulatory concentration require to potentiate 16 ug/ml norfloxacin-induced antibacterial activity
T1 sequence (whole entry): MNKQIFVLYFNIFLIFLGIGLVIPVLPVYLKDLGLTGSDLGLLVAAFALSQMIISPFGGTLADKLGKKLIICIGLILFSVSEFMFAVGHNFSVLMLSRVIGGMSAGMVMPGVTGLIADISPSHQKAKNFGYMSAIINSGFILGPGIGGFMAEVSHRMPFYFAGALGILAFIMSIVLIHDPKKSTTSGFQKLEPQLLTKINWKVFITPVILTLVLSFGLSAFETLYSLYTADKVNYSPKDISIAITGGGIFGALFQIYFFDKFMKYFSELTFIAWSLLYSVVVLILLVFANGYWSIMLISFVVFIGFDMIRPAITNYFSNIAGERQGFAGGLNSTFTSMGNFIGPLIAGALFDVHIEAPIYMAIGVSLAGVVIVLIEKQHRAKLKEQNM

[2] = target: T1, Quinolone resistance protein NorA (Staphylococcus aureus); experiment: Inhibition of NorA in fluoroquinolone-resistant Staphylococcus aureus 1199B assessed as minimum modulatory concentration require to potentiate 2 ug/ml ciprofloxacin-induced antibacterial activity
[3] = Cytotoxicity against human KB cells assessed as growth inhibition at 10 uM after 72 hrs by MTS assay relative to control; assay type: cell-based; settings: read-out: GI
Summary of the method: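 KB cells were grown in D-MEM with 10% FCS at 37°C under 5% CO2. Compounds in DMSO (1% final) were added 24 h after plating, and cells were exposed for 72 h. MTS was then added for 3 h and absorbance read at 490 nm. Inhibition = (1 − OD treated/OD DMSO control) × 100, in triplicate. Docetaxel 0.15 nM served as positive control.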

Staphylococcus aureus [4] = experiment: Antibacterial activity against methicillin-susceptible […] Staphylococcus aureus ATCC 25923 after 24 hrs by two fold microdilution method; assay type: functional; settings: ATCC 25923, 24 h
Summary of the method: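 Broth microdilution in Mueller-Hinton broth, about 10^6 CFU/mL per well, inoculum from an 18 h culture at 37°C. Compounds were dissolved in DMSO and tested in twofold serial dilutions, top 128 mg/L, or the highest fully soluble level (at least 16 mg/L). MIC is the lowest concentration giving complete growth inhibition after 24 h at 37°C, read at 620 nm and visually, in duplicate.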

Staphylococcus aureus [5] = experiment: Antibacterial activity against fluoroquinolone-resistant Staphylococcus aureus 1199B overexpressing NorA after 24 hrs by two fold microdilution method; assay type: functional
[6] = target: T1, Quinolone resistance protein NorA (Staphylococcus aureus); experiment: Inhibition of NorA in fluoroquinolone-resistant Staphylococcus aureus 1199B assessed as minimum modulatory concentration require to potentiate 4 ug/ml ciprofloxacin-induced antibacterial activity
[7] = target: T1, Quinolone resistance protein NorA (Staphylococcus aureus); experiment: Inhibition of NorA in fluoroquinolone-resistant Staphylococcus aureus 1199B assessed as minimum modulatory concentration require to potentiate 2 ug/ml ciprofloxacin-induced antibacterial activity at MMC relative to control
[8] = Cytotoxicity against human KB cells assessed as growth inhibition at 10^-6 M after 72 hrs by MTS assay relative to control; assay type: cell-based; settings: read-out: GI
Staphylococcus aureus [9] = experiment: microbe, parasite or virus in culture; settings: 1199B, 24 h
[10] = target: T1, Quinolone resistance protein NorA (Staphylococcus aureus); experiment: Inhibition of NorA in fluoroquinolone-resistant Staphylococcus aureus 1199B assessed as increase in ethidium bromide uptake at 20 ug/ml after 20 mins by fluorimetry relative to control
Summary of the method: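 Mid-log cells (overnight culture diluted 20-fold, 3.5 h, 37°C, 130 rpm) resuspended in Mueller-Hinton broth containing 10 mg/L EtBr, 37°C; compound added at 10 min (final 20 mg/L), fluorescence (ex 530/em 600 nm) followed 20 more min; rise over pre-addition baseline; reserpine 5 and 20 µg/mL positive, 1.6% DMSO negative; two or three experiments.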

[11] = target: ATP-dependent translocase ABCB1 (Homo sapiens, UniProt P08183); experiment: Inhibition of MDR1 in human NCI-ADR-RES cells assessed as increase in rhodamine-123 uptake at 1 to 100 uM after 1 hr by fluorescence assay; assay type: cell-based
Summary of the method: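 NCI/ADR-RES cells (P-gp overexpressing) were seeded at 60,000/well in RPMI. After 24 h they were washed with PBS and given compound (100, 10, 1 µM) plus 12.5 µM rhodamine 123 in FCS-free medium for 1 h at 37°C, 5% CO2. Cells were then washed, lysed in 20 mM Tris pH 7.7 with 0.2% SDS, and fluorescence read at 507/528 nm.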

Row | Compound | MMC [1] [µg/mL] | MMC [2] | inhibition at 72 h, 10 µM [3] [%] | MIC (Staphylococcus aureus [4]) [µg/mL] | MIC (Staphylococcus aureus [5]) [µg/mL] | MMC [6] [µg/mL] | fold change (FC) [7] | inhibition at 72 h, 1 µM [8] [%] | MIC (Staphylococcus aureus [9]) [µg/mL] | inhibition [10] [%] | inhibition (INH) [11]
1 | CCCCOc1ccc(B(O)O)cn1 | 64 | 328 µM | 1 | > 128 | > 128 | 2 |  |  |  |  | 
2 | COC(=O)[C@H]1[C@H]2C[C@@H]3c4[nH]c5cc(OC)ccc5c4CCN3C[C@H]2C[C@@H](OC(=O)c2cc(OC)c(OC)c(OC)c2)[C@@H]1OC |  | 6.57 µM |  |  |  |  |  |  |  |  | 
3 | OB(O)c1ccc(OCc2ccc3c(c2)OCO3)nc1 |  |  | 0 | > 128 | > 128 | 64 |  |  |  |  | 
4 | OB(O)c1ccc(OCCc2ccccc2)nc1 | 16 | 65.8 µM | 28 | > 128 | > 128 | 1 |  |  |  |  | 
5 | OB(O)c1ccc(SCc2ccccc2)nc1 | 16 | 65.3 µM | 8 | 64 (≈ 261 µM) | 64 (≈ 261 µM) | 0.5 |  |  |  |  | 
6 | OB(O)c1ccc(Oc2ccc(Cl)cc2Cl)nc1 | 32 | 56.4 µM | 1 |  | 128 (≈ 451 µM) | 1 |  |  |  |  | 
7 | CCCCCCCOc1ccc(B(O)O)cn1 | 8 | 33.7 µM | 73 | > 16 | > 16 | 0.5 |  |  |  |  | 
8 | OB(O)c1ccc(OCc2ccccc2)nc1 | 32 | 69.8 µM |  | > 128 | > 128 | 1 | 4 |  |  |  | 
9 | OB(O)c1ccc(Oc2ccccc2)nc1 | 128 | 298 µM | 14 | > 128 | > 128 | 2 |  |  |  |  | 
10 | OB(O)c1ccc(OCc2ccc(Cl)cc2)nc1 | 16 | 121 µM | 33 | ≥ 128 | 128 (≈ 486 µM) | 1 |  |  |  |  | 
11 | OB(O)c1ccc(OCc2ccc(Cl)c(Cl)c2)nc1 |  | 3.35 µM | 44 |  | 16 (≈ 53.7 µM) | 0.125 |  | 0 |  |  | 
12 | O=C(O)c1cn(C2CC2)c2cc(N3CCNCC3)c(F)cc2c1=O [CIPROFLOXACIN] |  |  |  |  | 8 (≈ 24.1 µM) |  |  |  | 0.5 (≈ 1.51 µM) |  | 
13 | OB(O)c1cncc(OCc2ccccc2)c1 |  | > 128 µg/mL | 0 | > 128 | > 128 | 8 |  |  |  |  | 
14 | OB(O)c1ccc(OCCCc2ccccc2)nc1 | 8 | 15.6 µM | 83 | > 128 | > 128 | 0.5 | 4 | 9 |  | 43 | Not Active
15 | OB(O)c1ccc(OCc2ccc(F)cc2)nc1 | 64 | 130 µM | 8 | > 128 | > 128 | 2 |  |  |  |  | 
16 | Cc1cc(B(O)O)cnc1OCc1ccccc1 | 8 | 65.8 µM | 15 |  | > 128 | 4 |  |  |  |  | 
17 | CCCCCCCCCCCCOc1ccc(B(O)O)cn1 |  | > 16 µg/mL | 13 | > 16 | > 16 | > 16 |  |  |  |  | 
18 | OB(O)c1ccc(OCCCCCCCc2ccccc2)nc1 |  | 12.8 µM | 62 | > 16 | > 16 | 0.5 |  |  |  |  | 
19 | OB(O)c1ccc(NCc2ccccc2)nc1 |  | 561 µM | 0 | > 128 | > 128 | 32 |  |  |  |  | 
20 | OB(O)c1ccc(OCCCCCCc2ccccc2)nc1 |  | 13.4 µM | 46 | > 16 | > 16 | 0.5 |  |  |  |  | 
21 | OB(O)c1ccc(OCCCCc2ccccc2)nc1 | 8 | 14.8 µM | 13 | 64 (≈ 236 µM) | 32 (≈ 118 µM) | 0.25 | 4 |  |  | 42 | Not Active
22 | COc1cc(COc2ccc(B(O)O)cn2)cc(OC)c1OC |  |  | 3 | > 128 | > 128 | 8 |  |  |  |  | 
23 | CCCCCOc1ccc(B(O)O)cn1 | 64 | 306 µM | 16 | > 128 | > 128 | 2 |  |  |  |  | 
24 | CCn1cc(C(=O)O)c(=O)c2cc(F)c(N3CCNCC3)cc21 [NORFLOXACIN] |  |  |  |  | 64 (≈ 200 µM) |  |  |  |  |  | 
25 | CC1(C)S[C@@H]2[C@H](NC(=O)[C@H](N)c3ccccc3)C(=O)N2[C@H]1C(=O)O [AMPICILLIN] |  |  |  | 0.25 (≈ 0.715 µM) |  |  |  |  |  |  | 
26 | CCCOc1ccc(B(O)O)cn1 | > 128 | > 128 µg/mL | 0 | > 128 | > 128 | 4 |  |  |  |  | 
27 | CCCCCCOc1ccc(B(O)O)cn1 | 16 | 71.7 µM | 46 |  | > 128 | 2 |  |  |  |  | 
28 | OB(O)c1ccc(OCCCCCc2ccccc2)nc1 |  | 14 µM | 60 |  | 16 (≈ 56.1 µM) | 2 |  | 6 |  |  | 
